Assay results: ChEMBL document CHEMBL1152560, “Substituted 2-arylbenzothiazoles as kinase inhibitors: hit-to-lead optimization” (Bioorg Med Chem, 2009)

Columns and labels:
[1] = target: Fibroblast growth factor receptor 3 (Homo sapiens) (UniProt P22607); assay: Residual activity of FGFR3 at 1 uM by microplate scintillation counting
[2] = target: Receptor-type tyrosine-protein kinase FLT3 (Homo sapiens) (UniProt P36888); assay: Residual activity of wild type FLT3 at 0.1 uM by microplate scintillation counting
[3] = target: Insulin receptor (Homo sapiens) (UniProt P06213); assay: Residual activity of INSR at 1 uM by microplate scintillation counting
[4] = target: Calcium/calmodulin-dependent protein kinase kinase 2 (Homo sapiens) (UniProt Q96RR4); assay: Residual activity of CAMKK2 at 10 uM by microplate scintillation counting
[5] = target: Hepatocyte growth factor receptor (Homo sapiens) (UniProt P08581); assay: Residual activity of MET at 10 uM by microplate scintillation counting
[6] = target: Calcium/calmodulin-dependent protein kinase type II subunit delta (Homo sapiens) (UniProt Q13557); assay: Residual activity of CAMK2D at 1 uM by microplate scintillation counting
[7] = target: Serine/threonine-protein kinase Chk2 (Homo sapiens) (UniProt O96017); assay: Residual activity of CHK2 at 0.1 uM by microplate scintillation counting
[8] = target: PAS domain-containing serine/threonine-protein kinase (Homo sapiens) (UniProt Q96RG2); assay: Residual activity of PASK at 0.1 uM by microplate scintillation counting
[9] = target: Wee1-like protein kinase (Homo sapiens) (UniProt P30291); assay: Residual activity of WEE1 at 10 uM by microplate scintillation counting
[10] = target: Epidermal growth factor receptor (Homo sapiens, UniProt P00533); assay: Inhibition of EGFR in human HCT116 cells by cellular phosphorylation assay
[11] = target: Platelet-derived growth factor receptor beta (Homo sapiens, UniProt P09619); assay: Inhibition of PDGFRbeta in human HCT116 cells by cellular phosphorylation assay; type: cell-based, HCT-116
In short: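 Cells expressing PDGFRβ were treated with compound, then stimulated to give maximal autophosphorylation in controls. Cells were lysed, and receptor phosphorylation was quantified by sandwich ELISA with a receptor-specific capture antibody and an anti-phosphotyrosine antibody. EC50 from a sigmoidal curve relative to the stimulated high control. Nine concentrations, 1 nM–10 μM in half-log steps, each in duplicate.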

Chain of Insulin receptor (Homo sapiens) (P06213 28-758 limits assumed): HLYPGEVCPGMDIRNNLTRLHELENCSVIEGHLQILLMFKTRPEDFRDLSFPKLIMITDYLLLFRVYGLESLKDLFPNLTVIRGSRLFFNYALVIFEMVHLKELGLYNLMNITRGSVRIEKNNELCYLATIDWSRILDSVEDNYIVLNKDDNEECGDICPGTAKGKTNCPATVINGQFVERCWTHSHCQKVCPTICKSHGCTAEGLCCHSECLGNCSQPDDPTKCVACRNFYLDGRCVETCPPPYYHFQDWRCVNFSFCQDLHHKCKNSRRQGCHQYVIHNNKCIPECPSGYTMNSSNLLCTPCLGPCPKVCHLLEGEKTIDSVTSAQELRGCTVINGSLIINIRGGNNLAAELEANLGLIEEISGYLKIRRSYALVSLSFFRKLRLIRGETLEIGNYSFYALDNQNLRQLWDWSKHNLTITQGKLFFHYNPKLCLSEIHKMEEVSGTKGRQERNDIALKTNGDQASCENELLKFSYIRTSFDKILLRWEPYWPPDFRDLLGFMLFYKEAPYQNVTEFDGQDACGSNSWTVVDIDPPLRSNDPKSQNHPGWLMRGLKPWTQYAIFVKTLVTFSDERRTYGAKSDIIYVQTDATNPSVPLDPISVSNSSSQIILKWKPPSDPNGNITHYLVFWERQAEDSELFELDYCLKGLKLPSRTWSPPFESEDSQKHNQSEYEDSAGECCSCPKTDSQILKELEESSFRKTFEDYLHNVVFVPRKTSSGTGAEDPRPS
Chain of Insulin receptor (Homo sapiens) (P06213 763-1382 limits assumed): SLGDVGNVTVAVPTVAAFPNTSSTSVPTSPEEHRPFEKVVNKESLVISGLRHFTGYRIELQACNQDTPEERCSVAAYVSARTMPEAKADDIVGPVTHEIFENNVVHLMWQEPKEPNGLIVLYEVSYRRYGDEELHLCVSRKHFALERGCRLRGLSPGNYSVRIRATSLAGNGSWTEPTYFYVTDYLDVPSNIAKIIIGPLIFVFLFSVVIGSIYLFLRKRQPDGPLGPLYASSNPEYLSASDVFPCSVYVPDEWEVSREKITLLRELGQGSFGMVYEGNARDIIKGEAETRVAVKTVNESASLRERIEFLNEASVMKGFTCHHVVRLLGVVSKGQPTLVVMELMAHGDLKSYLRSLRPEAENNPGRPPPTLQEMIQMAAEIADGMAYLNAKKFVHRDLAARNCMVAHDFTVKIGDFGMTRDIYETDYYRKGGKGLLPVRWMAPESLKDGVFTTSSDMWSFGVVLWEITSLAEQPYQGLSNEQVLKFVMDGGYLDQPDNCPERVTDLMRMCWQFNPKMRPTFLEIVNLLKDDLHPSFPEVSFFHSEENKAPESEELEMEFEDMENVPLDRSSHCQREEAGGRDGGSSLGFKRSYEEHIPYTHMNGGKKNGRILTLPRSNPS
Chain of Serine/threonine-protein kinase Chk2 (Homo sapiens) (O96017 whole entry, the tested form may be a part): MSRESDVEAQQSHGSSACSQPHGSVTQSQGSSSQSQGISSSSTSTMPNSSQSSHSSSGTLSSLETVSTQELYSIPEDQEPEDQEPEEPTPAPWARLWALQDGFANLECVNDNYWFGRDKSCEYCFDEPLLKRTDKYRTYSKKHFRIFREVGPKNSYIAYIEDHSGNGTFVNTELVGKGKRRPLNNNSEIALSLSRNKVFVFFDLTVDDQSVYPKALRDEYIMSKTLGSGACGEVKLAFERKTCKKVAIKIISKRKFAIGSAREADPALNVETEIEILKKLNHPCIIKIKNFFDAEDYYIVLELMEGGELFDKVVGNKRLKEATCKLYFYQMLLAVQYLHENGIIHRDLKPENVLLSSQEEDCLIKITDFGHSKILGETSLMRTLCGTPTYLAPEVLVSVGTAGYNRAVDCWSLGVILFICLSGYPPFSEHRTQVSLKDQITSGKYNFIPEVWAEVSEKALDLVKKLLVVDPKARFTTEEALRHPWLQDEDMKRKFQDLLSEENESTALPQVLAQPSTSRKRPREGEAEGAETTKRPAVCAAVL
Chain of Fibroblast growth factor receptor 3 (Homo sapiens) (P22607 23-806 limits assumed): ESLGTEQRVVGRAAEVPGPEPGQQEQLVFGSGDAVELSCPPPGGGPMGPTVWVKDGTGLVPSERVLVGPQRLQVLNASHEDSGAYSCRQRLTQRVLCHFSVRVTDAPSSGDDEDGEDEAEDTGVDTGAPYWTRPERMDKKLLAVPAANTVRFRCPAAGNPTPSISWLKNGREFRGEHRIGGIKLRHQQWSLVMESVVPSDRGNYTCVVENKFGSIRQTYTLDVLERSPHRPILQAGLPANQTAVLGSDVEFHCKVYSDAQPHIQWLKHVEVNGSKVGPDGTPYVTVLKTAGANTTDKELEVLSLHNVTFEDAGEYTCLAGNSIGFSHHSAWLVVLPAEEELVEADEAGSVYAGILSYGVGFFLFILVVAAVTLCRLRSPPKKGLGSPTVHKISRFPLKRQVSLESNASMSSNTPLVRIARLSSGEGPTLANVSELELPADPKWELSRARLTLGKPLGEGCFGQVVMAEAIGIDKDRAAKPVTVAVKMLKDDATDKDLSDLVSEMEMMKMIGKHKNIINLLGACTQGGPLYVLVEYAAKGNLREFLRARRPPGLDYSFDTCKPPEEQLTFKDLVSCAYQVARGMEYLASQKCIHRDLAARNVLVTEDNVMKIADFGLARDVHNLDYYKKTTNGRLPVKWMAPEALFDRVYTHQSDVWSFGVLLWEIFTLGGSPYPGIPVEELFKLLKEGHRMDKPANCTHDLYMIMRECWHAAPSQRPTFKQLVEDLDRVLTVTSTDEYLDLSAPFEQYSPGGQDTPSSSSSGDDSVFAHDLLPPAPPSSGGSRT
Chain of Wee1-like protein kinase (Homo sapiens) (P30291 whole entry, looked up): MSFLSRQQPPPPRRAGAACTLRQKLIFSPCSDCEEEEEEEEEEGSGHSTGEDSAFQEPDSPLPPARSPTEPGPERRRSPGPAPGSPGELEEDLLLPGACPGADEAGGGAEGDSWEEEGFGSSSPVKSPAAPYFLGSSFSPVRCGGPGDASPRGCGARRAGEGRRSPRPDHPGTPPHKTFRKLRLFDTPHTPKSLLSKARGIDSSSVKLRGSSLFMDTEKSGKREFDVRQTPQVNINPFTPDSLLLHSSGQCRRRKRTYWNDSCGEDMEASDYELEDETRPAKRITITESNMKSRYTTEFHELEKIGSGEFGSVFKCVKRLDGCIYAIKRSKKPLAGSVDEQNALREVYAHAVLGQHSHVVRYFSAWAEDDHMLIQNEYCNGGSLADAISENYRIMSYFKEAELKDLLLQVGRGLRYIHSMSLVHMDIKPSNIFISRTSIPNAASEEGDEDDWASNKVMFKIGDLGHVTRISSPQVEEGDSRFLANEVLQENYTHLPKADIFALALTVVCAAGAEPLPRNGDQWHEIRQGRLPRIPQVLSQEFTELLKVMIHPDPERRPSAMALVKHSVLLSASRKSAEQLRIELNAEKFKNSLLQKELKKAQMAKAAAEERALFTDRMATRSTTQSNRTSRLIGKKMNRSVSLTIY
Chain of Calcium/calmodulin-dependent protein kinase kinase 2 (Homo sapiens) (Q96RR4 2-588 limits assumed): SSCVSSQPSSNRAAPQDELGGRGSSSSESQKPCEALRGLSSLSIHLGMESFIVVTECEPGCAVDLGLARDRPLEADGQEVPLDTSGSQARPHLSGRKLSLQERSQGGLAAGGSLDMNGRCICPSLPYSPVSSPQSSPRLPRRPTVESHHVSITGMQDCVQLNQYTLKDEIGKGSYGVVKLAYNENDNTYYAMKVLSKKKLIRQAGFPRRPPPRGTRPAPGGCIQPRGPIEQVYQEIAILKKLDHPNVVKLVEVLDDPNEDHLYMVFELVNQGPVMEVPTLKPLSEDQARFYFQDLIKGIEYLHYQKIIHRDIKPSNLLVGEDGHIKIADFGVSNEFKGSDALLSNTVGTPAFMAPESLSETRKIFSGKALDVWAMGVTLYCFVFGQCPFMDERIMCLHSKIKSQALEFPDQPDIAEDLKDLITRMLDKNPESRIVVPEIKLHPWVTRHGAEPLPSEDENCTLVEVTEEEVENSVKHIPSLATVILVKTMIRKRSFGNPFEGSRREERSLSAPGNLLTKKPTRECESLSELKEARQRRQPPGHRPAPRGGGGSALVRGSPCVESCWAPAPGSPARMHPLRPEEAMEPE
Chain of Receptor-type tyrosine-protein kinase FLT3 (Homo sapiens) (P36888 whole entry): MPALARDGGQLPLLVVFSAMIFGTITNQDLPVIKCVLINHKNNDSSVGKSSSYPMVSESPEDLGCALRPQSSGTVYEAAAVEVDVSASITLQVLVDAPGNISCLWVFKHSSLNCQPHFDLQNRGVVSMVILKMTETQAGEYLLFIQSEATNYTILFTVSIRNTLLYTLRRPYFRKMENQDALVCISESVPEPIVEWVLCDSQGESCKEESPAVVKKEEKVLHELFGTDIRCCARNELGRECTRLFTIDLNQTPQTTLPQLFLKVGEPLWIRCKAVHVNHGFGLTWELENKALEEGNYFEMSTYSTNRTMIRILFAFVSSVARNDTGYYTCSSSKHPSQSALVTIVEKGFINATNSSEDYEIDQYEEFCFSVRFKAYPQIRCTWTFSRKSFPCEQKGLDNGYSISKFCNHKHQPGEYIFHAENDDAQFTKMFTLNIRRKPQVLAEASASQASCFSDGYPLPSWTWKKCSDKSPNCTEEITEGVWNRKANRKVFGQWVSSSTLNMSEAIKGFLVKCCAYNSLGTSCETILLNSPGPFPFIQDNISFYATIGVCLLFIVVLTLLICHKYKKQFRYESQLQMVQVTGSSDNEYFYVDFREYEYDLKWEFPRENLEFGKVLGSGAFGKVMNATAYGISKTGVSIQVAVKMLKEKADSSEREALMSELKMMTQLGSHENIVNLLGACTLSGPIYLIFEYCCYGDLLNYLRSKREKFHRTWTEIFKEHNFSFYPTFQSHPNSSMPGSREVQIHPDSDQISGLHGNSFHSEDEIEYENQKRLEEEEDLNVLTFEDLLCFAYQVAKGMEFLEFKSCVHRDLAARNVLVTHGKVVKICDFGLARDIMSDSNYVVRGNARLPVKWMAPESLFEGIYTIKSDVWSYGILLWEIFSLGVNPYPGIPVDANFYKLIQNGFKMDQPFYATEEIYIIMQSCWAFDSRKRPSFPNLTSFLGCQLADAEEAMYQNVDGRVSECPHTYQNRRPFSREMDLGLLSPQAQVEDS

Row | Structure (SMILES) | residual activity [1] | residual activity [2] | residual activity [3] | residual activity [4] | residual activity [5] | residual activity [6] | residual activity [7] | residual activity [8] | residual activity [9] | EC50 [10] | EC50 [11]
1 | COc1cc2c(Oc3ccc(-c4nc5ccccc5s4)cc3F)ncnc2cc1OCCCN1CCN(C)CC1 | 88% | 130% | 97% | 112% | 8% | 97% | 92% | 89% | 2% | > 10 µM | 
2 | COc1cc2c(Oc3ccc(-c4nc5ccccc5s4)cc3)ncnc2cc1OCCCN1CCCC1 | 98% | 95% | 95% | 97% | 17% | 96% | 88% | 99% | 46% |  | 2000 nM
3 | COc1cc2c(Oc3ccc(-c4nc5ccccc5s4)cc3)ncnc2cc1OCCCN1CCN(C)CC1 | 90% | 112% | 98% | 109% | 12% | 92% | 91% | 92% | 2% |  | 170 nM
